The source of these data is article PMC6438620 (Bioorganic & medicinal chemistry letters, 2018).

A word on the IC50: it is the concentration needed to halve the response being measured. By Ki is commonly meant a measure of affinity in units of concentration, obtained from inhibition or displacement. Lower therefore signals a stronger hold on the target.

For one data set, the system named is serotonin receptors. Put plainly: PDSP binding at serotonin receptor subtypes.
Data set [1] deals with H1 (histamine receptor 1) (Homo sapiens, UniProt P35367). Put plainly: PDSP primary binding and radioligand binding.
Chain of H1 (histamine receptor 1) (P35367 whole entry): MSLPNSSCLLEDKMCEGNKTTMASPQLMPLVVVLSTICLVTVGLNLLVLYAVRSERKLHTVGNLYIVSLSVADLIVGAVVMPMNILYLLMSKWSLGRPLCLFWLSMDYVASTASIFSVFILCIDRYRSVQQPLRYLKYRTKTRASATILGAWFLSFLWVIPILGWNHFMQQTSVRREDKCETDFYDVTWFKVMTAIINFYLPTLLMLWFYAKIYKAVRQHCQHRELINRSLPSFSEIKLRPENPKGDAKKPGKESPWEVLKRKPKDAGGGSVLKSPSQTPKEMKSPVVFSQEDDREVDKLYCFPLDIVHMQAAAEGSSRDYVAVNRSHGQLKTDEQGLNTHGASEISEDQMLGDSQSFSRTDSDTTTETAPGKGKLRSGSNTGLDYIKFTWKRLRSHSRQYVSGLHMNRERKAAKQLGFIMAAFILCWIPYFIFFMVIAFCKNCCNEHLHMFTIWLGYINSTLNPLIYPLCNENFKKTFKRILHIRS
Data set [2] addresses H2 (histamine receptor 2) (Homo sapiens, UniProt P25021). As to the kind of experiment: PDSP primary binding and radioligand binding.
Data set [3] is described as follows: Clinical chemistry analysis of blood samples. In kind it is in vivo, C57BL6 mice. Conditions: 5 mg/kg, daily i.p. dosing for 7 days, n = 5. In outline:
(§1)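 Female C57BL6 mice were dosed with test compound at 5 mg/kg i.p. once daily for seven consecutive days and sacrificed 24 h after the last injection. Blood clinical chemistry covered electrolytes, minerals, total protein, albumin, globulin, A/G ratio, BUN, ALT, AST, GLDH, ALP, bilirubin, amylase and creatine kinase.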

A short description of data set [4]: Tissue distribution by LC-MS/MS after 7-day i.p. treatment. The following applies: 5 mg/kg i.p. daily for 7 days, 24 h after last injection.
In data set [5] the test system is LLC luc and MDA MB-231 cell lines. As to the kind of experiment: MTT colorimetric cytotoxicity assay, values given over both cell lines. Conditions: for Cytotoxic activity compared with penfluridol: MTT, LLC luc and MDA MB-231. (In general: Tetrazolium assays rely on reduction of a dye to a coloured formazan, in cell work by metabolically active cells.)
The nature of a further data set: Toxicity in mice. Conditions: mouse, in vivo. The procedure, abridged: as §1
Another data set deals with T1, D4 dopamine receptor (Homo sapiens, UniProt P21917).
T1 sequence (P21917 1-419): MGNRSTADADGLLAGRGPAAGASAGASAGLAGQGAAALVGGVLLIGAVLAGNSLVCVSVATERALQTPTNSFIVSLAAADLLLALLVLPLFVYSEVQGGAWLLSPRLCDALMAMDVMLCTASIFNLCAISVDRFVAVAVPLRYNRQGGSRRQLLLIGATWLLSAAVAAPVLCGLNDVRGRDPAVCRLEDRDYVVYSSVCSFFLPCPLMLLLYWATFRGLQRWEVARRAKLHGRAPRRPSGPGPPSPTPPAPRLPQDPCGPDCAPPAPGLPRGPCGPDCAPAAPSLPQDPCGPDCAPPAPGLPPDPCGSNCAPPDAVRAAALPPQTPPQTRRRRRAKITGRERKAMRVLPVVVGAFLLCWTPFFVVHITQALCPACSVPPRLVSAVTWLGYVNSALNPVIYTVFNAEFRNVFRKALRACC
As to the kind of experiment: PDSP primary binding and radioligand binding.

Chain of H2 (histamine receptor 2) (P25021 whole entry): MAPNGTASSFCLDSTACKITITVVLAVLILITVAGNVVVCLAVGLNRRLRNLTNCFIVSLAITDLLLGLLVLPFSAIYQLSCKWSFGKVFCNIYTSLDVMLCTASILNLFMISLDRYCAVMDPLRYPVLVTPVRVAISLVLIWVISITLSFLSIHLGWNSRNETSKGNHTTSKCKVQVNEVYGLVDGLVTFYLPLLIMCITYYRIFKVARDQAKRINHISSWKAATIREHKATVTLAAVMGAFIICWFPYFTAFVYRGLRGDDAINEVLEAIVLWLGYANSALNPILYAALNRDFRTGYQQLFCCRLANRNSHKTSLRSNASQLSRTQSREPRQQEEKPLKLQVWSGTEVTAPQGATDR

With `OC1(c2ccc(Cl)c(C(F)(F)F)c2)CCN(CCCCN(c2ccc(F)cc2)c2ccc(F)cc2)CC1` [11b], in the data set on serotonin receptors (other serotonin receptor subtypes), the “Change of Ki values compared to penfluridol” value is reported as 3–16 fold. In addition, in the data set with serotonin receptors (primary binding, other serotonin receptor subtypes), the “Inhibition levels at other serotonin receptor subtypes” value is reported as > 90%. Moreover, the “Inhibition at some serotonin receptors” value in the data set on serotonin receptors (primary binding) is 50–80%. The “Activity at H1 receptor” value in data set [1] is given as “abolished activity”. Also, in data set [2], the “Activity at H2 receptor” value is “abolished activity”.

For the compound `OC1(c2ccc(Cl)c(C(F)(F)F)c2)CCN(CCCC(c2ccc(F)cc2)c2ccc(F)cc2)CC1` [penfluridol, reference compound], the “Inhibition at some serotonin receptors” value with serotonin receptors (primary binding) is on record as 95–100%. Besides, in data set [3], the “Alkaline phosphatase (ALP) levels” value is “decreased ALP levels”, the “Blood urea nitrogen (BUN) levels” value is “decreased BUN levels” and the “Glutamate dehydrogenase (GLDH)” value is reported as “increased GLDH”. For the same compound, in data set [4], the “Distribution pattern: accumulation of the drug” value is “predominantly in the adipose tissue and lungs”. In data set [5] (Homo sapiens, MDA-MB-231, read-out: IC50 (cytotoxicity, MTT)), the IC50 lay within 4.3 to 5.1 µM.

`OC1(c2ccc(Cl)c(C(F)(F)F)c2)CCN(CCCC(c2ccccc2)c2ccccc2)CC1` [8b]: the “Cytotoxic activity compared with penfluridol” value in data set [5] is on record as “reduced activity”.

Take `OC1(c2ccc(Cl)c(C(F)(F)F)c2)CCN(CCCCCc2ccc(F)cc2)CC1` [compound 13]: in data set [5], the “Cytotoxic activity compared with penfluridol” value is given as “reduced activity”.

Consider `OC1(c2ccc(Cl)c(C(F)(F)F)c2)CCN(CCCCC(c2ccc(F)cc2)c2ccc(F)cc2)CC1` [8a], for which the Toxicity in mice entry in the data set “Toxicity in mice” is recorded as “no toxicity in mice”. In addition, in data set [4], the “Distribution pattern: accumulation of the drug” value was “predominantly in the adipose tissue and lungs”; the “Level of the drug in the brain relative to penfluridol” value was “higher level of the drug in the brain relative to penfluridol”. Besides, affinity on D4 dopamine receptor was put at a Ki of 0.025 µM.

On to `COc1ccc(N(CCCCN2CCC(O)(c3ccc(Cl)c(C(F)(F)F)c3)CC2)c2ccc(OC)cc2)cc1` [8c], for which, in the data set “Toxicity in mice”, the Toxicity in mice entry is “no toxicity in mice”. In data set [3], the “Alkaline phosphatase (ALP) levels” value is recorded as “None of these changes was observed”, the “Blood urea nitrogen (BUN) levels” value is listed as “None of these changes was observed” and the “Glutamate dehydrogenase (GLDH)” value is “None of these changes was observed”. Besides, in data set [4], the “Concentration of the drug in all tested samples (plasma, brain, lungs, adipose tissue)” value was “lower concentration of the drug in all tested samples”.
